Data set [1] in a line: Ratio of tarenflurbil EC50 to compound EC50 for gamma-secretase.
Data set [2] can be described thus: Modulation of gamma-secretase.
For data set [3], the system named is CHO. Description: Modulation of gamma-secretase in CHO cells overexpressing APP V717 mutant assessed as increase in amyloid beta38 level after 17 hrs by ELISA. Format: cell-based. The conditions noted are these: Cricetulus griseus. Summed up: (§1)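 CHO cells overexpressing APP V717F; Aβ42, Aβ40 and Aβ38 quantified together in each well by multiplex Aβ ELISA. EC50 is the mean of at least two determinations.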

The nature of data set [4]: Plasma concentration in CF1 mouse at 30 mg/kg, po after 4 hrs. The data set is classed as ADME, organism-based. Also on record: dose 30 mg/kg, route oral. The method, boiled down: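 Wild-type (CF-1) mice given compound orally as a solution in ethanol:propylene glycol:10% solutol (1:1:8). Animals sacrificed 4 h post-dose; brain and plasma collected for drug exposure and Aβ levels.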

A short description of data set [5]: Drug uptake in CF1 mouse brain at 30 mg/kg, po after 4 hrs. The data set is classed as ADME, organism-based. Also on record: dose 30 mg/kg, route oral. The note with it: read-out: Drug uptake. The method, boiled down: (§2)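 Wild-type CF-1 mice received a single oral dose as a solution in ethanol:propylene glycol:10% solutol (1:1:8). Animals were sacrificed 4 h after dosing. Brain and plasma were collected for drug concentration and Aβ levels. Aβ change was expressed relative to vehicle-treated controls.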

Data set [6] in a line: Modulation of gamma-secretase in CHO cells overexpressing APP V717 mutant assessed as reduction in amyloid beta42 level after 17 hrs by ELISA. The data set is classed as cell-based. The conditions noted are these: Cricetulus griseus. The method, boiled down: as §1
(In general: In an ELISA, binding on a coated surface is turned into a signal by an enzyme label.)

The test system of data set [7] is CHO. The data set can be described thus: Modulation of gamma-secretase in CHO cells overexpressing APP V717 mutant assessed as effect on amyloid beta40 level after 17 hrs by ELISA. The data set is classed as cell-based. The note with it: Cricetulus griseus. Summed up: as §1
The test system of a further data set is Mus musculus. Description: Antialzheimer activity in CF1 mouse assessed as reduction in amyloid beta42 level in brain at 30 mg/kg, po after 4 hrs by ELISA. On the set-up: scale not given: the % may be the effect or the level left. The data set is classed as functional. The method, boiled down: as §2
The next data set deals with Rattus norvegicus. The data set can be described thus: Antialzheimer activity in F344 rat assessed as reduction in amyloid beta42 level in brain at 30 mg/kg, po after 4 hrs by ELISA. The data set is classed as functional, organism-based. Also on record: dose 30 mg/kg.
A short description of data set [8]: Volume of distribution at steady state in cynomolgus monkey at 1 mg/kg, iv. Format: ADME, organism-based, Macaca fascicularis. The conditions noted are these: in vivo, read-out: Vdss. Also on record: dose 1 mg/kg, route intravenous. The method, boiled down: (§3)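 Single dose to rats, dogs and cynomolgus monkeys. IV at 1 mg/kg in EtOH:PEG400:water (10:40:50), 1 mL/kg. Oral at 10 mg/kg as crystalline HCl salt suspension in 0.5% CMC, 0.2% Tween80, 5 mL/kg. Plasma sampled over 0–24 h. Values are mean ± SD, n = 3.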

Data set [9] in a line: Half life in dog at 1 mg/kg, iv. The conditions noted are these: in vivo. The data set is classed as ADME, organism-based, Canis lupus familiaris. Also on record: dose 1 mg/kg, route intravenous. The method, boiled down:
(§4)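 Single-dose PK in rats, dogs and cynomolgus monkeys. The compound was given iv at 1 mg/kg in EtOH:PEG400:water (10:40:50) at 1 mL/kg. […] Values are mean ± SD, n = 3.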

A short description of data set [10]: Plasma clearance in dog at 1 mg/kg, iv. Also on record: dose 1 mg/kg, route intravenous. The data set is classed as ADME, organism-based, Canis lupus familiaris. The method, boiled down:
as §3

The nature of data set [11]: Cmax in dog at 10 mg/kg, po. Also on record: dose 10 mg/kg, route oral. The note with it: in vivo. Format: ADME, organism-based, Canis lupus familiaris. Summed up: (§5)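 Single oral dose of 10 mg/kg given to rats, dogs or cynomolgus monkeys. The crystalline HCl salt was suspended in 0.5% CMC with 0.2% Tween80 and dosed at 5 mL/kg. […] Parameters are reported as mean ± SD, n = 3.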

A short description of data set [12]: Volume of distribution at steady state in dog at 1 mg/kg, iv. Format: ADME, organism-based, Canis lupus familiaris. On the set-up: dose 1 mg/kg, route intravenous. The note with it: in vivo, read-out: Vdss. Summed up: as §3
Data set [13] is described as follows: Half life in dog at 10 mg/kg, po. Format: ADME, organism-based, Canis lupus familiaris. On the set-up: dose 10 mg/kg, route oral. The conditions noted are these: in vivo. The method, boiled down:
as §5

Data set [14] is described as follows: Cmax in cynomolgus monkey at 10 mg/kg, po. The note with it: in vivo. Also on record: dose 10 mg/kg, route oral. The data set is classed as ADME, organism-based, Macaca fascicularis. The method, boiled down:
as §5

The nature of data set [15]: Plasma clearance in cynomolgus monkey at 1 mg/kg, iv. Format: ADME, organism-based, Macaca fascicularis. On the set-up: dose 1 mg/kg, route intravenous. Summed up:
as §3

Data set [16] can be described thus: Tmax in rat at 10 mg/kg, po. The data set is classed as ADME, organism-based. On the set-up: dose 10 mg/kg, route oral. The note with it: in vivo. Summed up: as §3
A short description of data set [17]: Oral bioavailability in rat at 10 mg/kg. The data set is classed as ADME, organism-based. The conditions noted are these: in vivo. The method, boiled down:
as §3

Data set [18] in a line: Volume of distribution at steady state in rat at 1 mg/kg, iv. The data set is classed as ADME, organism-based. Also on record: dose 1 mg/kg, route intravenous. The conditions noted are these: in vivo, read-out: Vdss. The method, boiled down:
as §3

Data set [19] can be described thus: AUC (0 to 24 hrs) in rat at 10 mg/kg, po. Format: ADME, organism-based. Also on record: time < 24 hr, dose 10 mg/kg, route oral. The note with it: plasma.
The nature of data set [20]: Oral bioavailability in cynomolgus monkey at 10 mg/kg. The data set is classed as ADME, organism-based, Macaca fascicularis. The note with it: in vivo. The method, boiled down: as §3
Data set [21] can be described thus: Half life in rat at 10 mg/kg, po. The data set is classed as ADME, organism-based. Also on record: dose 10 mg/kg, route oral. The conditions noted are these: in vivo. The method, boiled down:
as §5

A short description of data set [22]: Thermodynamic solubility of the compound. Format: physicochemical. The note with it: read-out: Therm_solubility. The method, boiled down: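 Thermodynamic solubility measured on the crystalline HCl salt.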
A short description of data set [23]: Cmax in rat at 10 mg/kg, po. Format: ADME, organism-based. The note with it: in vivo. On the set-up: dose 10 mg/kg, route oral. Summed up:
as §5

Data set [24] is described as follows: Oral bioavailability in dog at 10 mg/kg. Format: ADME, organism-based, Canis lupus familiaris. The note with it: in vivo. The method, boiled down: as §3
Data set [25] in a line: AUC (0 to 24 hrs) in dog at 1 mg/kg, iv. The data set is classed as ADME, organism-based, Canis lupus familiaris. Also on record: time < 24 hr, dose 1 mg/kg, route intravenous. The note with it: plasma. Summed up: as §4
A short description of data set [26]: Half life in rat at 1 mg/kg, iv. Format: ADME, organism-based. Also on record: dose 1 mg/kg, route intravenous. The note with it: in vivo. The method, boiled down: as §4
Data set [27] can be described thus: AUC (0 to 24 hrs) in dog at 10 mg/kg, po. The data set is classed as ADME, organism-based, Canis lupus familiaris. Also on record: time < 24 hr, dose 10 mg/kg, route oral. The note with it: plasma.
Data set [28] in a line: AUC (0 to 24 hrs) in cynomolgus monkey at 10 mg/kg, po. Format: ADME, organism-based, Macaca fascicularis. On the set-up: time < 24 hr, dose 10 mg/kg, route oral. The conditions noted are these: plasma.
Data set [29] in a line: Plasma clearance in rat at 1 mg/kg, iv. The data set is classed as ADME, organism-based. Also on record: dose 1 mg/kg, route intravenous. Summed up:
as §3

The nature of data set [30]: AUC (0 to 24 hrs) in cynomolgus monkey at 1 mg/kg, iv. The conditions noted are these: plasma. Format: ADME, organism-based, Macaca fascicularis. On the set-up: time < 24 hr, dose 1 mg/kg, route intravenous. The method, boiled down: as §4
Data set [31] can be described thus: Half life in cynomolgus monkey at 10 mg/kg, po. The data set is classed as ADME, organism-based, Macaca fascicularis. Also on record: dose 10 mg/kg, route oral. The conditions noted are these: in vivo. Summed up:
as §5

Data set [32] is described as follows: Tmax in cynomolgus monkey at 10 mg/kg, po. Format: ADME, organism-based, Macaca fascicularis. On the set-up: dose 10 mg/kg, route oral. The note with it: in vivo. The method, boiled down: as §3
Data set [33] in a line: AUC (0 to 24 hrs) in rat at 1 mg/kg, iv. Format: ADME, organism-based. Also on record: time < 24 hr, dose 1 mg/kg, route intravenous. The conditions noted are these: plasma. The method, boiled down: as §4
A short description of data set [34]: Tmax in dog at 10 mg/kg, po. The data set is classed as ADME, organism-based, Canis lupus familiaris. Also on record: dose 10 mg/kg, route oral. The note with it: in vivo. Summed up: as §3
A short description of data set [35]: Half life in cynomolgus monkey at 1 mg/kg, iv. The data set is classed as ADME, organism-based, Macaca fascicularis. On the set-up: dose 1 mg/kg, route intravenous. The conditions noted are these: in vivo. Summed up:
as §4

Results on 3 molecules are retold here after ChEMBL document CHEMBL2146445, “Discovery of BIIB042, a Potent, Selective, and Orally Bioavailable γ-Secretase Modulator” (ACS Med Chem Lett, 2011).

Broadly, the EC50 is the concentration giving half of the maximal effect. For orientation: half-life means the time needed for the level to fall by half in the phase considered. Broadly, the clearance is the rate of elimination divided by the concentration. In general, Cmax refers to the maximum level reached in the sampled fluid or tissue. Usually Tmax stands for the time from dosing to the highest level. What is called AUC(0-t) is exposure summed from dosing to a finite time, without extrapolation to infinity.

Calls of active or inactive are those of the source.

As to `O=C(O)C1(c2ccc(-c3ccc(Cl)c(Cl)c3)c(F)c2)CC1`, the Ratio EC50 in data set [1] came out at 7. For the same molecule, the EC50 in data set [2] was 40 µM.

With `CC1CCN(C(c2ccc(F)cc2)c2ccc(C(C)(C)C(=O)O)cc2-c2ccc(C(F)(F)F)cc2)CC1` (configuration not stated), the result with CHO [3] was Active. Moreover, the figures for the concentration at 4 h in data set [4] and in [5] were 22.8 µM and 16.1 µM, respectively. The half-maximal effective concentration (EC50) in data set [6] turned out to be 0.45 µM. Moreover, the result with CHO [7] and in the data set on Rattus norvegicus was inactive. Besides, the Activity in the data set on Mus musculus is 30%.

On to `CC1CCN([C@H](c2ccc(F)cc2)c2ccc([C@@H](C)C(=O)O)cc2-c2ccc(C(F)(F)F)cc2)CC1.Cl`, for which the Vd in [8] worked out at 1.7 L/kg; in [12], 0.9 L/kg; in data set [18], 0.8 L/kg. Further, the half-life is 1.3 h in [9]; 2.3 h in data set [13]; 6.6 h in [21]; 7.2 h in data set [26]; 25 h in [31]; 11.2 h in [35]. Besides, the clearance in data set [10] amounted to 14 mL/min/kg; in data set [15], 3.7 mL/min/kg; in data set [29], 1.5 mL/min/kg. For the same molecule, the peak concentration (Cmax) in data set [11] stood at 1400 ng/mL; in data set [14], 5900 ng/mL; in [23] it was 6000 ng/mL. For the same molecule, the time to peak (Tmax) in data set [16] was 1.7 h; in data set [32], 2 h; in [34], 1.3 h. The bioavailability was 47% in data set [17], 106% in [20] and 44% in data set [24]. Besides, the AUC(0-t) at 24 h turned out to be 49700 ng·h/mL in data set [19]; 1200 ng·h/mL in data set [25]; 5200 ng·h/mL in data set [27]; 48000 ng·h/mL in data set [28]; 4700 ng·h/mL in data set [30]; 10400 ng·h/mL in [33]. Moreover, the solubility thermodynamic in data set [22] was 20 µg/mL.
